# This is a sample that favours compounds with a hit; in the whole collection about 3.7% have one here.
# hERG rescue = hERG rescue from dofetilide block, primary screen, cell-based, CHO-hERG, FluxOR thallium flux, dofetilide IC70; Voltage-gated inwardly rectifying potassium channel KCNH2 (Homo sapiens), Q12809; dofetilide IC70 present; activation (rescue from dofetilide block), less the hit threshold, % at 10 µM; 310,000 compounds, 0.51% hits; AID 1511, 2009;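 active = activation above the mean of controls blocked by dofetilide plus 5 SD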;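 note: thallium influx through hERG after potassium depolarization seen as dye fluorescence rise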
# Kir21 block = inhibitors of mouse Kir2.1 inward-rectifier potassium channel; Inward rectifier potassium channel 2 (Mus musculus), P35561; HEK293-Kir2.1, FluxOR thallium flux fluorescence; active compounds read low; B-score at 10 µM; 310,000 compounds, 0.85% hits; AID 1672, 2009;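 active = fluorescence ratio B-score at or below minus 3 SD of library scores, with starting-brightness B-score within 2 SD, cut at about -4.2 in these data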;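 note: channel flux triggered by added potassium and thallium sulfate stimulus; B-score of peak minus minimum fluorescence over baseline after thallium stimulus; more negative B-score means stronger Kir2.1 block with less thallium influx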
# Target sequence (P35561 whole entry, looked up): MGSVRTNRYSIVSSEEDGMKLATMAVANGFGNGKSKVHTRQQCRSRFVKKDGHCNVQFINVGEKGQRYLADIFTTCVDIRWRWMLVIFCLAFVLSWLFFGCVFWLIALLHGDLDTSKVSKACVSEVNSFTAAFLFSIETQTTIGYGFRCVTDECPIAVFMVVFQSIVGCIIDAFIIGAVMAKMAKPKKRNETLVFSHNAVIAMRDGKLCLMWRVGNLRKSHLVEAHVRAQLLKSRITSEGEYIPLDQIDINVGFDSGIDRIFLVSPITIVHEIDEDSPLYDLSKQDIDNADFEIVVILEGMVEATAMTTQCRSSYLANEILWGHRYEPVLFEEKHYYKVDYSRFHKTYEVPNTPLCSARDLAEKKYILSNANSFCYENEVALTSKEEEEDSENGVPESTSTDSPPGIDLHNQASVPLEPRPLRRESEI
# KCNQ1 act = potentiators or activators of KCNQ1 channel, primary screen, cell-based, thallium flux, high-throughput. Potassium voltage-gated channel subfamily KQT member 1 (Homo sapiens), P51787. CHO-K1 KCNQ1, thallium flux FluxOR fluorescence; active compounds read high. B-score at 10 µM. 310,000 compounds, 0.35% hits;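 active = fluorescence ratio B-score, a plate-corrected score, at least three library SD, with initial intensity B-score within 5 SD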
#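 System: Stable KCNQ1 CHO-K1 line | Incubation: 90 min dye loading and 20 min compound exposure, both at room temperature | Measure: Ratio B score | Medium: Assay buffer for compound exposure, DMSO matched across wells | Compound dosing: Single-concentration screen | Probe or stimulus: K+/Tl+ depolarizing stimulus | Measured by: Kinetic FluxOR fluorescence, 10 s baseline plus 110 s post-stimulus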
# KCNK9 block = KCNK9 potassium channel inhibitors, primary screen, HEK293 cells, thallium flux; FluxOR thallium flux fluorescence; active compounds read low; B-score at 10 µM; 310,000 compounds, 1.2% hits;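 active = ratio B-score over 3 SD below the library mean, with starting fluorescence within 5 SD of its mean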;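 note: negative B-score means less thallium flux so channel inhibition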
# KCNQ1 inh = inhibitors of human KCNQ1 channel, primary screen, cell-based, thallium flux, high-throughput. CHO-K1 KCNQ1, FluxOR thallium flux fluorescence; active compounds read high. B-score at 10 µM. 310,000 compounds, 1.3% hits. AID 2642, 2010;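 active = compounds whose thallium flux B-score, printed positive for inhibition, exceeds three library SD while starting fluorescence stays within three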;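 note: channel opened by potassium depolarization with thallium stimulus after 20 min compound exposure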
# KCNK3 block = human KCNK3 channel inhibitors, primary screen, CHO cells, FluxOR thallium flux, B-score; Potassium channel subfamily K member 3 (Homo sapiens), O14649; FluxOR fluorescence; active compounds read low; 340,000 compounds, 0.84% hits; B-score at 10 µM;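 active = B-score under library mean minus 4 SD, starting fluorescence ratio at most library mean plus 5 SD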;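 note: more negative B-score means stronger inhibition of thallium flux through KCNK3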
# KCNK9 inh conf = KCNK9 potassium channel inhibitors, confirmation, HEK293 cells, thallium flux, duplicate. shares compounds with KCNK9 block. FluxOR thallium flux fluorescence. inhibition, % at 10 µM. 4,900 compounds, 43% hits;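 active = thallium signal inhibited by more than 5 SD of the compound-free buffer control wells, on both duplicate plates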
# Kir21 sel = mouse Kir2.1 channel inhibition, confirmation, selectivity assay for KCNK9 modulator project, cell-based, HEK293, thallium flux | shares compounds with KCNK9 block | Kir2.1 cells, FluxOR thallium flux fluorescence | inhibition, % at 10 µM | 4,900 compounds, 4% hits | AID 492993, 2010;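 active = thallium signal drop more than 5 SD beyond the mean of the no-compound control wells, seen in both duplicate plates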;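 note: signal is fluorescence rise after thallium addition divided by baseline fluorescence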
# KCNK9 uninduced = thallium flux in non-induced HEK293 cells, confirmation, counter-screen for KCNK9 inhibitor project, cell-based, second counter screen, non-induced KCNK9-HEK293; shares compounds with KCNK9 block; FluxOR thallium flux; inhibition, % at 10 µM; 4,900 compounds, 40% hits; AID 492997, 2010;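 active = thallium signal drop beyond 5 SD of the untreated control mean, on both duplicate plates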
# Hits are given with their value; 0 = inactive; - = not tested or not shown.
SMILES,hERG rescue,Kir21 block,KCNQ1 act,KCNK9 block,KCNQ1 inh,KCNK3 block,KCNK9 inh conf,Kir21 sel,KCNK9 uninduced
CCOCCCNC(=S)N1CCCN(c2nc3c(C)c(C)ccc3cc2C#N)CC1,0,0,0,0,0,0,-,-,-
CSc1ccccc1NC(=O)CN(C)CC(=O)NCC(=O)Nc1ccc(F)cc1,0,0,0,0,0,0,-,-,-
Cc1[nH]n(-c2ccccc2)c(=O)c1N=Nc1ccccc1O,0,0,0,0,0,0,-,-,-
COc1cccc(C(=O)Nc2ccc(-n3nncc3C(C)(C)C)cc2)c1,0,0,0,0,0,0,-,-,-
CCNC(=O)C(=O)Nc1ccc2c(c1)N(S(=O)(=O)c1cccs1)CCC2,0,0,0,0,0,0,-,-,-
CC(Cc1ccccc1)NC(=O)CC(c1ccccc1)c1ccccc1O (centres undefined),0,0,0,0,0,0,-,-,-
Cc1cccc(NCN2C(=O)c3ccncc3C2=O)n1,0,0,0,0,0,0,0,0,0
O=C(O)c1ccc(CSc2nc3ccccc3c(=O)n2-c2ccccc2)cc1,0,0,0,0,0,0,-,-,-
O=C(O)CN1C(=O)/C(=C\C(Br)=C\c2ccccc2)SC1=S,0,0,0,0,0,0,-,-,-
CC(=O)N1CCN(c2nc(-c3cccs3)nc3ccccc23)CC1,0,0,0,0,0,0,-,-,-
Cc1ccc(OC(C)C(=O)Nc2ccc(F)cc2)c([N+](=O)[O-])n1 (centres undefined),-,-,-,-,-,0,-,-,-
CC(C)(C)c1ccc(Cn2cnc(-c3ccc([N+](=O)[O-])cc3)c2)cc1,0,0,0,0,0,0,0,0,0
CC(C)CCn1c(SCC(=O)NC2CCS(=O)(=O)C2)nc2cc(Cl)ccc2c1=O (centres undefined),0,0,0,0,0,0,-,-,-
CSc1nnc(C)c(/C=C/Nc2ccc(F)cc2F)n1,0,0,0,0,0,0,-,-,-
COc1ccccc1NS(=O)(=O)c1cc(NC(=O)C2CCC2)ccc1N1CCCCC1,0,0,0,-8.5,0,0,34%,0,26%
CC(C)N(C(=O)CSc1nnc(C2CC2)n1C1CC1)c1ccccc1,-,-,-,-,-,0,-,-,-
COc1ccc(C)cc1NC(=O)C(OC(=O)CNC(=O)c1ccc(Br)cc1)c1ccccc1 (centres undefined),0,0,0,-10,0,0,36%,0,38%
c1ccc2c(c1)OCC(c1csc3ncnc(N4CCCCC4)c13)O2 (centres undefined),0,0,0,-13,0,0,44%,0,32%
COc1cccc(SCc2noc(C(=O)NCCC(C)C)c2C(=O)NCCC(C)C)c1,0,0,0,0,0,0,0,0,0
COc1cccc(N2CCN(CC(=O)NC3=Nc4ccccc4N=C(C)C3c3ccccc3)CC2)c1 (centres undefined),0,0,0,-14,0,0,54%,0,28%
O=C(CSCc1ccc(Cl)cc1)NCCSCc1ccco1,0,0,0,0,0,0,0,0,0
CN(Cc1ccccc1F)c1nc(-c2cccnc2)nc2ccccc12,0,0,0,-8.2,0,0,31%,0,28%
Cc1cc(C)nc(N/C(=N\S(=O)(=O)Cc2ccccc2)Nc2ccc(F)c(Cl)c2)n1,0,0,0,-13,0,0,0,0,0
COC(=O)c1ccc(C(=O)OC)c(NC(=O)CN(C)Cc2ccccc2)c1,0,0,0,-11,0,0,71%,0,36%
CC(C)(C)c1ccc(/C=N/NC(=S)NC2CCCCC2)cc1,0,0,0,0,0,0,0,0,0
SMILES,hERG rescue,Kir21 block,KCNQ1 act,KCNK9 block,KCNQ1 inh,KCNK3 block,KCNK9 inh conf,Kir21 sel,KCNK9 uninduced
CC1CC(C)CN(S(=O)(=O)c2ccc(Oc3ccc([N+](=O)[O-])cc3)cc2)C1 (centres undefined),0,0,0,0,0,0,0,0,0
CC(=O)N(CCC(c1ccco1)C(C)C)Cc1ccc(Cl)cc1 (centres undefined),0,0,0,-9.3,0,0,40%,33%,46%
CC(C)CCNC(=O)c1onc(CSc2ccc(F)cc2)c1C(=O)NCCC(C)C,0,0,0,0,7,0,0,0,0
Cc1ccc(NNC(=O)c2cc(C(C)(C)C)nn2Cc2ccccc2)cc1,0,0,0,0,0,0,-,-,-
O=c1c(C/C=C/c2ccccc2)c(O)ccn1Cc1ccc(Cl)cc1Cl,0,0,0,0,9,0,0,0,0
CCOC(=O)c1c(C)[nH]c(C)c1S(=O)(=O)NCc1cc(C)ccc1C,0,0,0,0,0,0,-,-,-
CC1=NN(c2ccccc2)C(=O)/C1=C\C=C1/N(C)c2ccccc2C1(C)C,0,0,0,0,0,0,-,-,-
CCN(CC(=O)Nc1ccc(Br)cc1)CC(=O)Nc1cc(C)on1,-,-,-,-,-,0,-,-,-
CC(C)(C)C1=NN(c2ccc([N+](=O)[O-])cc2)C(c2ccccc2)C1 (centres undefined),0,0,0,-8.8,9,0,44%,0,48%
COc1ccc(CCCNC(=O)C2CCC(=O)N(CCc3cccc(F)c3)C2)cc1 (centres undefined),0,0,0,0,0,0,-,-,-
COc1ccc(NC(=O)C(c2ccc(OC)cc2)N(C)C(=O)CC2NC(=O)NC2=O)cc1 (centres undefined),0,0,0,0,0,0,-,-,-
Cc1ccc(S(=O)(=O)Oc2ccc(/C=C3/C(=N)N4C(=NC3=O)SN=C4S(C)(=O)=O)cc2)cc1,0,0,0,0,0,0,-,-,-
COc1cccc(C(=O)NC2CCCN(C3Cc4ccccc4C3)C2)c1OC (centres undefined),0,0,0,0,0,0,-,-,-
CN(c1ccc(OC(=O)c2ccc(-n3cncn3)c([N+](=O)[O-])c2)cc1)S(=O)(=O)c1ccccc1,-,-,-,-,-,0,-,-,-
CC(NC(=O)C1CC1)c1ccc(-c2ccccc2)cc1 (centres undefined),0,0,0,0,0,0,-,-,-
COc1ccc(NC(=O)c2cc(-c3cccnc3)nc3ccc(C)cc23)cc1OC,-,-,-,-,-,0,-,-,-

# Screening results deposited in PubChem by Johns Hopkins Ion Channel Center.
